Five compounds from PubChem BioAssay AID493088 (Southern Research Specialized Biocontainment Screening …, 2011) can be followed below.

pIC50: −log10 of the molar value. Active and inactive are the calls of the source.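 The calls were made as follows: active = compounds blocking at least half of the virus-caused cell damage in the dose series; inactive = the rest.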 A value given as a limit tells only on which side of the number the result lay.

This experiment relates to HEp-2 RSV Long CPE inhibition, luminescence. In words: RSV cytopathic effect inhibition, dose response, cell-based, HEp-2, RSV Long, synthesized compounds, set 5 (AID 493088). In short, it runs like this:
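Assay system – RSV Long-infected HEp-2 cells · Probe or stimulus – RSV Long, MOI 0.45 · Compound – 8 doses, 1:2 steps, 0.39–50 µM, 0.5% DMSO · Times – 6-day incubation of infected, compound-treated cells at 37 °C · Detection – luminescent CPE signal · Evaluation – % CPE inhibition versus cell-only and virus-only wells, plus IC50 · Control set – cell-only and virus-only wells · Replication – triplicates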
(Cytopathic effects are the visible damage that an infection or toxin causes in cultured cells.)
The term pIC50 denotes the negative decadic logarithm of the IC50, by convention in mol/L. With `COCCCNC(=O)c1ccc(Cn2c(=O)c3ccccc3n(Cc3ccc(C)cc3)c2=O)cc1`, the negative logarithm of the IC50 (pIC50) was 5.77.
On the same count and under the same terms, then `CCc1ccccc1NC(=O)[C@@H]1CCCN1S(=O)(=O)c1cccc2cccnc12`, with 4.79.
One may read the IC50 as the midpoint of a concentration-inhibition curve. On to `CC(=O)c1ccccc1NC(=O)[C@@H]1CCCN1S(=O)(=O)c1cccc2cccnc12`, for which the IC50 was > 50 µM (inactive).
Still for that read-out and setting: then `Cc1ncccc1NC(=O)[C@@H]1CCCN1S(=O)(=O)c1cccc2cccnc12`, with > 50 µM (inactive).
As for `CCOC(=O)c1ccc2[nH]c3c(c2c1)CN(C)CC3`, the pIC50 is 4.55.
